Like-named read-outs stand apart in the source and are kept apart here.
Key:
[1] = format: in vivo; settings: mouse, sc, 10 mg/kg
Procedure, shortened: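 Dosing was 10 mg/kg, s.c. or i.p. by compound, with sparse sampling of plasma and brain. Total drug measured by LC-MS/MS was multiplied by fraction unbound to give free concentrations. Fraction unbound came from 5 μM compound incubated in mouse plasma or brain homogenate by rapid equilibrium dialysis. Parameters were derived by noncompartmental analysis, with terminal half-life by best fit.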

[2] = system: narcoleptic male orexin/tTA; TetO-DTA mice; assay: EEG/EMG sleep/wake and cataplexy scoring after dosing before dark onset; format: in vivo, mouse
Procedure, shortened: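 Crossover in telemetered male DTA mice (n = 7) given 1, 3 or 10 mg/kg s.c. or i.p., or the matching vehicle, 15 min before ZT12, ≥3 d between doses. EEG/EMG were scored for 6 h as hourly and cumulative time per state and as bouts. NREM latency ran from dosing to the first 6 consecutive NREM epochs; REM latency to the first 3 REM epochs. Analysis used 1-way ANOVA or 2-way RM ANOVA (treatment × time), with Holm-Sidak vs vehicle.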

[3] = system: narcoleptic male orexin/tTA; TetO-DTA mice; assay: EEG spectral power analysis; format: in vivo, mouse
Procedure, shortened: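 Male orexin/tTA;TetO-DTA mice (n = 7) with subcutaneous EEG/EMG telemeters received vehicle or 1, 3 or 10 mg/kg (s.c. or i.p. by compound, 10 mL/kg) 15 min before light offset at ZT12. Design was repeated measures in balanced order, ≥3 d apart. Normalized EEG spectra were taken in 0.122 Hz bins and bands: delta 0.5–4, theta 4–9, alpha 9–12, beta 12–30, low gamma 30–60, high gamma 60–100 Hz. Each state needed ≥3 animals. Analysis was 2-way RM ANOVA with Holm-Sidak.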

[4] = system: narcoleptic OX2R knockout (KO) mice; settings: subcutaneous; ref Yukitake et al., 2019; cited from earlier work
[5] = Fraction unbound by rapid equilibrium dialysis; format: in vitro ADME; settings: mouse
[6] = system: narcoleptic male orexin/tTA; TetO-DTA mice; assay: Gross motor activity, running wheel activity and subcutaneous temperature; format: in vivo, mouse
Procedure, shortened: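 Gross motor activity came from the implanted subcutaneous telemeter, alongside home-cage running-wheel activity and bouts and subcutaneous temperature, analysed per ZT hour after dosing. Male DTA mice (n = 7), adapted ≥2 weeks to wheels, handling and dosing, received vehicle or 1, 3 or 10 mg/kg s.c. or i.p. 15 min before ZT12 in repeated-measures order. Analysis was 2-way RM ANOVA (treatment × time) with Holm-Sidak.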

[7] = system: healthy sleep-deprived adults; settings: Phase 1; ref Evans et al., 2019; cited from earlier work
wild-type mice [8] = settings: subcutaneous; ref Yukitake et al., 2019; cited from earlier work
OX1R = settings: OX2R over OX1R; ref Kimura et al., 2019; cited from earlier work
wild-type mice [9] = settings: oral, 5h into the light period, normal sleep phase; ref Ishikawa et al., 2019; cited from earlier work
OX2R = settings: read-out: EC50 on OX2R; ref Kimura et al., 2019; cited from earlier work
[10] = Phase 2; led Takeda to suspend dosing; cited from earlier work
Hcrt-neuron ablated mice = settings: ref Kimura et al., 2019; cited from earlier work
orexin/ataxin-3 mice = settings: chronic dosing for up to 14 days; ref Ishikawa et al., 2020; cited from earlier work
[11] = first hour, all doses 1–10 mg/kg s.c.
[12] = first post-dosing hour (ZT13), all doses s.c.
[13] = first post-dosing hour, all doses s.c.
[14] = second post-dosing hour, 10 mg/kg s.c.

## COC(=O)N1CCC[C@H](NS(C)(=O)=O)[C@@H]1CO[C@H]1CC[C@@H](c2ccccc2)CC1 [TAK-925, Methyl (2R,3S)-3-[(methylsulfonyl)amino]-2-{[(cis-4-phenylcyclohexyl)oxy]methyl}piperidine-1-carboxylate]
[1]; brain
  Cmax: 20 ng/g
  Tmax: 10 min
  half-life: 53 min
[1]; plasma
  AUC(0-t): 335 ng·h/mL
  Cmax: 160 ng/mL
  Tmax: 10 min
  half-life: 36 min
[2]; 10 mg/kg s.c.
  Duration of the reduction of Wake bouts: up to 3 h
[2]; 10 mg/kg s.c., p = 1.74 × 10^−4
  Cumulative time in Cataplexy: suppression of Cataplexy
[2]; 1, 3 and 10 mg/kg s.c., vs vehicle
  Latency to NREM sleep: delayed NREM sleep onset
[2]; 1–10 mg/kg s.c.
  Effects on arousal states (Wake, NREM, REM) across the 6-h recording: transitory
  NREM bout duration, post hoc test per dose: did not identify any specific dose
  REM bout duration, post hoc test per dose: did not identify any specific dose
[2]; all doses (1, 3, 10 mg/kg s.c.), vs vehicle
  Latency to REM sleep: delayed REM sleep
[2]; all doses s.c., 6-h recording
  Wake bout duration, treatment effect: significant treatment effects
[2]; entire 6-h recording, s.c.
  REM/NREM ratio: unchanged
[2]; [11]
  Hourly amount of Cataplexy: eliminated
  Hourly amount of NREM sleep: eliminated
  Hourly amount of REM sleep: eliminated
  Hourly amount of Wake: caused continuous wakefulness
[2]; [12]
  Wake bout duration: increased Wake bout duration
[2]; [13]
  Number of bouts of Cataplexy: reduced the number of bouts
  Number of bouts of NREM: reduced the number of bouts
  Number of bouts of REM: reduced the number of bouts
  Number of bouts of Wake: reduced the number of bouts
[2]; first two hours, all doses s.c.
  Number of Cataplexy bouts: reduced the number of Cataplexy bouts
[2]; hours after the first post-dosing hour, s.c.
  Compensatory NREM sleep after increased wakefulness: no compensatory increase in NREM sleep
[2]; only 10 mg/kg s.c., p = 0.013
  Number of Wake bouts across the entire 6-h recording: reduced the number of Wake bouts
[2]; only the highest dose (10 mg/kg s.c.)
  Percent time in Cataplexy across the 6-h recording: reduced Cataplexy across the entire 6-h recording period
[2]; s.c., ZT16, 4 hours post-treatment
  REM sleep rebound after early suppression: rebound that reached significance at ZT16
[2]; s.c., first two hours after dosing, followed by a later rebound
  Cumulative time in REM sleep: significant suppression of REM sleep
[2]; second post-dosing hour (ZT14), highest dose s.c.
  Increase of Wake bout duration: continued into the second post-dosing hour
[2]; [14]
  Hourly amount of Cataplexy: reduction of Cataplexy continued into the second post-dosing hour
[3]; 10 mg/kg s.c., p = 0.02
  High gamma EEG power during Wake across the entire recording period: significantly increased high gamma
[3]; ZT13, 1 mg/kg s.c.
  Waking EEG high gamma power: significantly increased high gamma power
[3]; ZT13, 3 and 10 mg/kg s.c.
  Waking EEG spectral power in alpha, low gamma and high gamma: significantly increased spectral power in all three bandwidths
[3]; ZT14, 1 mg/kg s.c.
  NREM EEG delta power: increased NREM delta
[3]; ZT14, 10 mg/kg s.c.
  NREM EEG spectral power: increased spectral power during ZT14 for all EEG bands except for low gamma
[3]; [14]
  Waking EEG high gamma power, persistence of effect: continued into the second post-dosing hour
[4]
  Wakefulness: but not in narcoleptic OX2R knockout (KO) mice
[5]; mouse brain homogenate
  fraction unbound at 5 μM: 0.077
[5]; mouse plasma
  fraction unbound at 5 μM: 0.107
[6]; ZT13, all doses s.c.
  Number of running bouts: more running bouts
[6]; ZT17, 10 mg/kg s.c.
  Running wheel activity: Reduced running wheel activity
[6]; ZT17, highest dose s.c.
  Gross motor activity: reduced gross motor activity
[6]; ZT18, 10 mg/kg s.c.
  Running wheel activity: increase at ZT18
[6]; first post-dosing hour (ZT13), 1 mg/kg s.c.
  Running wheel activity: significantly increased running wheel activity
[6]; [12]
  Gross motor activity: significantly increased motor activity
  Subcutaneous temperature (Tsc): significantly increased Tsc
[7]
  Ability to maintain wakefulness: improved individuals’ ability to maintain wakefulness
  Tolerability: well-tolerated
wild-type mice [8]
  Wakefulness: wake-promoting

## CC(C)(O)C(=O)N1CC[C@H](NS(C)(=O)=O)[C@@H]1Cc1cccc(-c2cc(F)cc(F)c2)c1F.CC(C)(O)C(=O)N1CC[C@H](NS(C)(=O)=O)[C@@H]1Cc1cccc(-c2cc(F)cc(F)c2)c1F.O.O.O [TAK-994]
OX1R
  selectivity against OX1R: > 700 fold
wild-type mice [9]
  Wakefulness: promoted wakefulness
OX2R
  EC50: 19 nM
[10]
  Safety: a safety signal emerged
Hcrt-neuron ablated mice
  Cataplectic episodes: suppressing cataplectic episodes
  Time spent in wake: increased time spent in wake
  Wake maintenance: improved wake maintenance
orexin/ataxin-3 mice
  Sleep rebound: without causing a sleep rebound
  Wakefulness after chronic dosing: wake-promoting effects
